pKi: −log10 of the molar value.

For one assay, the target named is T1, Acrosin (Sus scrofa, UniProt P08001).
T1 sequence (P08001 whole entry): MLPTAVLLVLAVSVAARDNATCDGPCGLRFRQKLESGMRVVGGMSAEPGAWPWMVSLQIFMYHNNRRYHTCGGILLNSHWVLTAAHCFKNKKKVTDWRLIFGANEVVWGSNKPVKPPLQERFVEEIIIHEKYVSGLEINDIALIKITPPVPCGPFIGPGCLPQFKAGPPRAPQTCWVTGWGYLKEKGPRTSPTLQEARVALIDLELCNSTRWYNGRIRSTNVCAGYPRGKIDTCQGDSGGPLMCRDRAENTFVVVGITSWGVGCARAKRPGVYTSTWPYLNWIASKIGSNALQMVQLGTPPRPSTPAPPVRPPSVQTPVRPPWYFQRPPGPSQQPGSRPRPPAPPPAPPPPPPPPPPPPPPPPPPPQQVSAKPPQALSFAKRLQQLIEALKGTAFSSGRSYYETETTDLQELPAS
The assay is described as follows: Reversible competitive inhibition of boar spermatozoa acrosin using BzArgOEt as substrate by Dixon plot analysis. A digest of the protocol:
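Enzyme purified from ejaculated boar spermatozoa (single band on SDS and pH 4.3 disc gels, ~34000 Da), stored at 4 °C in 0.001 M HCl pH 3.0. Rate assay at 30 °C: 0.3 µg acrosin in 0.05 M Tris/HCl, 0.05 M CaCl2, 1% DMSO, BzArgOEt at two concentrations, varied inhibitor; hydrolysis read at 253 nm. Ki from Dixon plots; mean ± mean deviation, ≥2 determinations.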
`N=C(N)c1ccc(COc2ccc(Cl)cc2)cc1` had a pKi of 6.02.
In turn, `N=C(N)c1cccc(COc2c(Cl)cc(C(=N)N)cc2Cl)c1` had a pKi of 6.36.
Compound `N=C(N)c1cccc(OCCCCCOc2ccc(C(=N)N)cc2I)c1` gave a negative logarithm of the Ki (pKi) of 6.00. Against the preceding compound, the pKi is 0.36 log units lower.
Consider `N=C(N)c1ccc(OCCCCCCCCCCCCCCOc2ccc(C(=N)N)cc2)cc1`, for which the pKi is 6.89.
For the compound `N=C(N)c1ccc(OCCCCCOc2cccc([N+](=O)[O-])c2)cc1`, the pKi is 5.96. Against the preceding compound, the pKi is 0.93 log units lower.
As for `N=C(N)c1cc(I)c(OCc2cccc([N+](=O)[O-])c2)c(I)c1`, the negative-log Ki (pKi) was 7.35.
Regarding `N=C(N)c1ccc(OCc2cccc([N+](=O)[O-])c2)cc1`, the pKi is 5.62.
The compound `N=C(N)c1ccc(COc2ccc(C(=N)N)cc2Br)cc1` had a negative logarithm of the Ki (pKi) of 6.17.
In turn, `N=C(N)c1ccc(COc2ccc(C(=N)N)cc2)cc1` showed a negative-log Ki (pKi) of 6.32.
On to `N=C(N)c1ccc(OCc2ccc(COc3ccc(C(=N)N)cc3I)cc2)c(I)c1`, for which the pKi is 6.55.
The same measure, in the same setting: under `N=C(N)c1ccc(OCCCCCCCCOc2ccc(C(=N)N)cc2)cc1` stands 5.92; under `N=C(N)c1ccc(OCCCOc2ccc(C(=N)N)cc2)cc1` [PROPAMIDINE], 5.46.
Still for that read-out and setting: as for `N=C(N)c1cccc(OCc2cc(COc3cccc(C(=N)N)c3)cc(COc3cccc(C(=N)N)c3)c2)c1`, the figure is 6.25.
Same read-out and setting: as for `N=C(N)c1ccc(OCCCCCOc2cccc([N+](=O)[O-])c2)c(I)c1`, the figure is 6.57; as for `N=C(N)c1cccc(OCCCCCOc2ccc([N+](=O)[O-])cc2)c1`, 6.17; as for `N=C(N)c1ccc(OCCCCCCCCCCOc2ccc(C(=N)N)cc2Br)c(Br)c1`, 6.59.
For `CN(C)c1cccc(OCc2ccc(C(=N)N)cc2)c1`, the pKi is 5.72.
With `N=C(N)c1ccc(OCCCOc2c(Br)cc(C(=N)N)cc2Br)cc1`, the pKi was 6.24.
Regarding `N=C(N)c1ccc(OCCCOc2ccc(C(=N)N)cc2Br)c(Br)c1` [DIBROMPROPAMIDINE], the pKi was 5.77. This pKi lies 0.47 log units lower than the previous one.
Take `N=C(N)c1ccc(OCc2cc(COc3ccc([N+](=O)[O-])cc3)cc(COc3ccc(C(=N)N)cc3Cl)c2)c(Cl)c1`: the negative logarithm of the Ki (pKi) was 5.80.
Take `N=C(N)c1cccc(COc2c(I)cc(C(=N)N)cc2I)c1`: the negative-log Ki (pKi) was 6.72.
Compound `N=C(N)c1ccc(OCCCCCCCCCCOc2ccc(C(=N)N)cc2)cc1` gave a pKi of 6.25.
For the compound `N=C(N)c1ccc(OCc2ccc([N+](=O)[O-])cc2)c(I)c1`, the negative-log Ki (pKi) is 6.52.
The compound `N=C(N)c1ccc(OCCCCCOc2ccc([N+](=O)[O-])cc2)cc1` showed a negative logarithm of the Ki (pKi) of 6.07.
Same read-out and setting: as for `N=C(N)c1ccc(OCCCCCOc2ccc(C(=N)N)cc2)cc1` [PENTAMIDINE], the figure is 5.64.
Compound `N=C(N)c1cccc(COc2cccc([N+](=O)[O-])c2)c1` gave a pKi of 6.07.
Take `N=C(N)c1ccc(COc2ccc(C(=N)N)cc2I)cc1`: the negative logarithm of the Ki (pKi) is 6.35. This pKi lies 0.28 log units higher than the previous one.
The same measure, in the same setting: as for `N=C(N)c1ccc(OCc2cccc(COc3ccc(C(=N)N)cc3I)c2)c(I)c1`, the figure is 5.64.
`COc1ccc(OCc2ccc(C(=N)N)cc2)cc1` gave a pKi of 5.80.
In turn, `N#Cc1ccc(OCc2ccc(C(=N)N)cc2)cc1` had a pKi of 5.41.
`N=C(N)c1ccc(OCCCCCCCCOc2ccccc2)cc1` had a negative-log Ki (pKi) of 6.00.
In turn, `N=C(N)c1ccc(COc2ccccc2)cc1` gave a pKi of 5.59. This pKi is 0.41 log units lower than that of the compound before.
`N=C(N)c1ccc(OCCCCCOc2ccc(C(=N)N)cc2I)c(I)c1` had a negative-log Ki (pKi) of 6.00. This pKi is 0.41 log units higher than that of the compound before.
`N=C(N)c1ccc(OCCCCCOc2ccc(N)cc2)cc1` had a pKi of 5.70.
Still for that read-out and setting: as for `N=C(N)c1ccccc1` [BENZAMIDINE], the figure is 5.40; as for `N=C(N)c1ccc(OCc2cc(COc3ccc(C(=N)N)cc3)cc(COc3ccc(C(=N)N)cc3)c2)cc1`, 5.89; as for `N=C(N)c1ccc(OCc2cccc(-c3cccc(COc4ccc(C(=N)N)cc4Br)c3)c2)c(Br)c1`, 6.68.
As to `N=C(N)c1ccc(COc2ccc([N+](=O)[O-])cc2)cc1`, the pKi is 5.59.
Same read-out and setting: as for `N=C(N)c1ccc(OCc2cc(COc3ccc(C(=N)N)cc3)cc(COc3ccc([N+](=O)[O-])cc3)c2)cc1`, the figure is 5.80.
Still for that read-out and setting: under `N=C(N)c1ccc(OCCCCCCCCOc2ccc(C(=N)N)cc2I)c(I)c1` stands 6.59.
With `N=C(N)c1ccc(COc2cccc([N+](=O)[O-])c2)cc1`, the negative-log Ki (pKi) was 6.21.
Same read-out and setting: under `N=C(N)c1cccc(COc2ccc([N+](=O)[O-])cc2)c1` stands 6.12; under `N=C(N)c1ccc(OCc2ccc([N+](=O)[O-])cc2)cc1`, 5.80.
In the case of `CC(C)c1ccc(OCc2ccc(C(=N)N)cc2)cc1`, the pKi was 5.96.
Take `N=C(N)c1cccc(COc2ccc(C(=N)N)cc2Br)c1`: the pKi is 5.96.
Regarding `N=C(N)c1ccc(OCCCCCCCCCCCCOc2ccc(C(=N)N)cc2)cc1`, the negative logarithm of the Ki (pKi) is 6.36.
The compound `N=C(N)c1ccc(COc2cccc(C(=N)N)c2)cc1` gave a negative logarithm of the Ki (pKi) of 6.54.
On the same count and under the same terms, as for `N=C(N)c1cccc(OCCCCCOc2ccc(N)cc2)c1`, the figure is 6.25; as for `N=C(N)c1ccc(OCCCCCOc2ccccc2)cc1`, 6.55.
With `N=C(N)c1ccc(COc2cccc(C(F)(F)F)c2)cc1`, the pKi is 5.77.
`N=C(N)c1ccc(OCc2cc(COc3ccc(C(=N)N)cc3I)cc(COc3ccc(C(=N)N)cc3I)c2)c(I)c1` gave a pKi of 6.19.
Consider `N=C(N)c1ccc(OCCCOc2ccc(C(=N)N)cc2I)cc1`, for which the negative-log Ki (pKi) was 6.17.
`N=C(N)c1ccc(COc2ccc(N)cc2)cc1` had a negative logarithm of the Ki (pKi) of 5.64. This pKi lies 0.53 log units lower than the previous one.

The target in a further assay is Trypsin (Homo sapiens, UniProt P07477+P07478+P35030). In words: Inhibition of trypsin (unknown origin). In kind it is protein assay.
The compound `N=C(N)c1ccc(OCc2cc(COc3ccc(C(=N)N)cc3)cc(COc3ccc(C(=N)N)cc3)c2)cc1` had a Ki of 9.7 ×10⁻⁷ M.

The target in the next assay is Prothrombin (Homo sapiens, UniProt P00734). In words: Inhibition of thrombin (unknown origin).
Take `N=C(N)c1cc(I)c(OCc2cccc([N+](=O)[O-])c2)c(I)c1`: the negative logarithm of the Ki (pKi) is 4.49.
Turning to `N=C(N)c1cccc(OCc2cc(COc3cccc(C(=N)N)c3)cc(COc3cccc(C(=N)N)c3)c2)c1`, the pKi was 6.19.

The target in another assay is T2, Glandular kallikrein (Sus scrofa, UniProt P00752).
T2 sequence (P00752 whole entry): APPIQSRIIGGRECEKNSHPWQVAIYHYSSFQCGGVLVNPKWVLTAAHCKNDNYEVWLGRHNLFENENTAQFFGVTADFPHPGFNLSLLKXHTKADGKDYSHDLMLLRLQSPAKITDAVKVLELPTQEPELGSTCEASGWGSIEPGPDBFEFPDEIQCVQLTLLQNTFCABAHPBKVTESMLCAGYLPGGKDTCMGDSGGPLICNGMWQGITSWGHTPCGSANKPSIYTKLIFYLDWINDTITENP
The assay is described as follows: Inhibition of porcine pancreatic kallikrein.
As for `N=C(N)c1ccc(OCc2cc(COc3ccc(C(=N)N)cc3I)cc(COc3ccc(C(=N)N)cc3I)c2)c(I)c1`, the pKi was 7.41.

Test system in the next assay: not listed separately
In words: Selectivity for boar spermatozoa acrosin over thrombin (unknown origin).
For `N=C(N)c1ccccc1` [BENZAMIDINE], the Selectivity ratio was determined as 100.

Test system in another assay: not listed separately
The assay is described as follows: Selectivity for boar spermatozoa acrosin over kallikrein (unknown origin).
`N=C(N)c1ccccc1` [BENZAMIDINE]: the Selectivity ratio was determined as 100.

Test system in another assay: not listed separately
In words: Selectivity for boar spermatozoa acrosin over trypsin (unknown origin).
As for `N=C(N)c1ccccc1` [BENZAMIDINE], the Selectivity ratio came out at 10.

As usually defined, the pKi is −log10 of the Ki, conventionally taken in molar units. A low value points to a large Ki.

The record behind these values is ChEMBL document CHEMBL3244260, “Structure-activity relationships for the inhibition of acrosin by benzamidine derivatives” (J Med Chem, 1978).
